{
  "source": "ChEMBL document CHEMBL4138315",
  "about": "“Synthesis and Evaluation of a Novel Bivalent Selective Antagonist for the Mu-Delta Opioid Receptor Heterodimer that Reduces Morphine Withdrawal in Mice” (J Med Chem, 2018)",
  "key": {"[1]": {"species_on_record": "Mus musculus", "assay": "Antinociceptive activity in CD1 mouse assessed as reduction in morphine-induced nociception at 10 nmol pretreated for 5 mins followed by morphine injection measured up to 2 hrs by tail flick assay", "format": "functional, organism-based", "summary_of_the_method": "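Male CD-1 mice received 10 nmol icv (vehicle 2% DMSO/10% Tween80/88% water), 5 min before sc agonist. SNC80 was 10 mg/kg in 20% DMSO/10% Tween80/70% saline; morphine was given in saline. 52°C tail flick, 10 s cutoff, recorded over a 2 h time course; experimenter blinded.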"}, "[2]": {"target": "T1, Opioid receptors; mu & delta (Homo sapiens, UniProt P41143+P35372)", "T1 sequence (P35372 whole entry, looked up)": "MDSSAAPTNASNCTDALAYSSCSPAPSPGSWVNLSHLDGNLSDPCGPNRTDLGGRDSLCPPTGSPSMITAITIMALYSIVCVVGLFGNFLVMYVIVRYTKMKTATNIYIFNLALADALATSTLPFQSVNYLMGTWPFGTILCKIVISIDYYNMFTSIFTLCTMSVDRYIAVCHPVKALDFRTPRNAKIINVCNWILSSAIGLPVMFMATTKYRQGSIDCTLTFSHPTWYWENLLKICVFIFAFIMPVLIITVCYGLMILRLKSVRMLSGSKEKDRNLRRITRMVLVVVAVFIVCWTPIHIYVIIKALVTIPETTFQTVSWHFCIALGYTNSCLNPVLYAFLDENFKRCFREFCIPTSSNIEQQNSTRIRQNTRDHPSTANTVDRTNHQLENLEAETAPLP", "T1 sequence (P41143 whole entry, looked up)": "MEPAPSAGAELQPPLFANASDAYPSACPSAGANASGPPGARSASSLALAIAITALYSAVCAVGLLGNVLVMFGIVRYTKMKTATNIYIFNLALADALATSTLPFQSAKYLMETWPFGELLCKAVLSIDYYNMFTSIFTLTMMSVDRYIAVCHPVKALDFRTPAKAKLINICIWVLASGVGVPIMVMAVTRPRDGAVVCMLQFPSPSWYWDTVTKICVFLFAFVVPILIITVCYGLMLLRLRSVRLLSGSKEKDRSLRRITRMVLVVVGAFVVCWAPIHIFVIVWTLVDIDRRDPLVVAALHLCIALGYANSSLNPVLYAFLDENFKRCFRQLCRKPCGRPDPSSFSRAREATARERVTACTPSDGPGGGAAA", "assay": "Displacement of [3H]-diprenorphine from human mu-delta opioid receptor expressed in CHO cell membranes after 80 mins by scintillation counting analysis", "summary_of_the_method": "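Competition binding on MOR-, DOR- or MDOR-CHO membranes used a fixed 3H-diprenorphine level against competitor concentration curves; 30°C, 80 min, GF/B filtration, scintillation counting. Nonspecific binding defined with 500 nM each DMT-Tic-Ala-OH and CTAP. Ki was derived from IC50 and the 3H-diprenorphine KD in each line; MDOR data fitted with a 2-site model. N = 3-4, mean ± SEM.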"}, "[3]": {"system": "Mus musculus", "assay": "Reduction in morphine dependence expression in acute morphine dependence ICR mouse model assessed as inhibition of naloxone-precipitated jumping behavior at 1 nmol, icv administered 5 mins prior to naloxone injection measured up to 20 mins relative to control", "format": "functional", "set-up": "scale not given: the % may be the effect or the level left", "summary_of_the_method": "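Acute dependence: morphine 100 mg/kg sc, then naloxone 10 mg/kg ip 4 h later. 1 nmol icv or vehicle given 5 min before naloxone; one control arm had no naloxone. Mice observed 20 min in plexiglass cylinders; jumps counted, then urine and feces weighed.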"}, "[4]": {"target": "T1, Opioid receptors; mu & delta", "assay": "Antagonist activity at human mu-delta opioid receptor heterodimer expressed in CHO cell membranes assessed as inhibition of DAMGO-induced [35S]-GTPgammaS binding preincubated for 5 mins followed by DAMGO and [35S]-GTPgammaS addition measured after 80 mins", "format": "functional", "summary_of_the_method": "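MDOR-CHO membranes were preincubated 5 min with antagonist concentration curve, then 1 µM DAMGO and 0.1 nM 35S-GTPγS were added. Incubated 30°C, 80 min; filter harvest, scintillation counting. Normalized to agonist alone and vehicle. N = 3 independent experiments in duplicate.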"}, "[5]": {"system": "Mus musculus", "assay": "Reduction in morphine dependence expression in acute morphine dependence ICR mouse model assessed as inhibition of naloxone-precipitated GI effects of withdrawal at 1 nmol, […] administered 5 mins prior to naloxone injection measured up to 20 mins", "format": "functional, organism-based"}, "[6]": {"target": "T1, Opioid receptors; mu & delta", "assay": "Antagonist activity at human mu-delta opioid receptor heterodimer expressed in CHO cell membranes assessed as inhibition of CYM51010-induced [35S]-GTPgammaS binding at high site fraction preincubated for 5 mins followed by CYM51010 and [35S]-GTPgammaS addition measured after 80 mins", "format": "functional", "summary_of_the_method": "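Membranes from CHO cells stably expressing human opioid receptor (N-terminal tagged) were preincubated 5 min with antagonist concentration curves, then given 1 µM CYM51010 and 0.1 nM 35S-GTPγS; 30°C, 80 min, GF/B filtration, scintillation counting. Normalized to CYM51010 alone (100%) and vehicle (0%). Fits: 1-site for MOR/DOR (IC50), 2-site for MDOR (IC50HIGH). N = 3-4, duplicate, mean ± SEM.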"}, "[7]": {"target": "T1, Opioid receptors; mu & delta", "assay": "Displacement of [3H]-diprenorphine from human mu-delta opioid receptor heterodimer expressed in CHO cell membranes at high site fraction after 80 mins by scintillation counting analysis relative to control"}, "[8]": {"system": "Mus musculus", "assay": "Antinociceptive activity in icv dosed CD1 mouse assessed as reduction in Deltorphin-2-induced nociception pretreated for 5 mins followed by Deltorphin-2 injection measured up to 2 hrs by tail flick assay", "format": "functional"}},
  "note": "The source made the active and inactive calls.",
  "data": [
    {"smiles": "N[C@@H](Cc1ccc(O)cc1)C(=O)N1Cc2ccccc2C[C@@H]1C(=O)NCC(=O)NCCCCC(=O)N[C@H](CCCCNC(=O)CCCCNC(=O)CNC(=O)[C@@H](Cc1cccc2ccccc12)NC(=O)[C@H](Cc1ccccc1)NC(=O)[C@@H]1CCCN1C(=O)[C@@H](N)Cc1ccc(O)cc1)C(=O)O", "values": [
      {"measurement": "Activity", "setting": "[1]", "value": "Active"},
      {"measurement": "KiH", "setting": "[2]", "value": 0.63, "unit": "nM"},
      {"measurement": "Activity", "setting": "[3]", "value": 53.2, "unit": "%"},
      {"measurement": "IC50", "setting": "[4]", "value": 153, "unit": "nM"},
      {"measurement": "Activity", "setting": "[5]", "value": "inactive"},
      {"measurement": "IC50H", "setting": "[6]", "value": 0.85, "unit": "nM"},
      {"measurement": "IC50L", "setting": "[6]", "value": "> 1000", "unit": "nM"},
      {"measurement": "Imax", "setting": "[7]", "value": 11, "unit": "%"},
      {"measurement": "A50", "setting": "[8]", "value": 7.77, "unit": "nmol"},
      {"measurement": "Activity", "setting": "[8]", "value": "Dose-dependent effect"}
    ]}
  ]
}
